Measured values reported in article PMC11252922 (Proceedings of the National Academy of Sciences of the …, 2024).
Numbering of substitutions follows the chain as printed. Where no end group is shown, it is not given here. The star is where a group is joined. Cbz = O=C(OCc1ccccc1)*

What was measured:
[1] = molecular target: T1, TG2 S3-2 Mut (E329A) (Homo sapiens, UniProt P21980, E329A); assay: steady-state kinetic analysis with S3-2 mutant; assay type: biochemical; settings: S3-2 (E329A) mutant, result in words
T1 sequence (P21980 1-687 E329A): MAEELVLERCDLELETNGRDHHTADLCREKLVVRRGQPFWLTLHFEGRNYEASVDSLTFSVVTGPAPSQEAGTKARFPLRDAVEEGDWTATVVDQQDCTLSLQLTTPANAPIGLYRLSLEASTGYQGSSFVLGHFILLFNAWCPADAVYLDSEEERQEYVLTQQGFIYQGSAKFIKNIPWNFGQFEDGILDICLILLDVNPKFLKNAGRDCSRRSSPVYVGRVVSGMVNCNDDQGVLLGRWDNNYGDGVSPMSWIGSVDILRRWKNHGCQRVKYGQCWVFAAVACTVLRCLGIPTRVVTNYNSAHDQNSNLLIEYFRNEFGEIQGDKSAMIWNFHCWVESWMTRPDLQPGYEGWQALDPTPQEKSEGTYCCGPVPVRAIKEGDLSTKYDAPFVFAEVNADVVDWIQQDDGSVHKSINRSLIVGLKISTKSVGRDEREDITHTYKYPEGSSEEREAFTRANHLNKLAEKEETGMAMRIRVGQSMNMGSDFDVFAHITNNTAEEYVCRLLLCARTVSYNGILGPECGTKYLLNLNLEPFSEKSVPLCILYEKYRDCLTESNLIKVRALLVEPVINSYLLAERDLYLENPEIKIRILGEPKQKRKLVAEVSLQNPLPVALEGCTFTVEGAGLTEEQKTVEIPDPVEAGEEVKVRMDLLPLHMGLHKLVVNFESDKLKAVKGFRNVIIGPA
Procedure, shortened: (§1)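 N-terminally His-tagged human TG2, wild type or site-directed mutant, was expressed in E. coli BAP1 and purified by Ni-NTA, anion exchange and size exclusion. Steady-state deamidation was assayed at 1 μM enzyme with varying Gln-peptide substrate concentrations. Released NH4+ was coupled to glutamate dehydrogenase with 10 mM α-ketoglutarate and 500 μM NADH in 200 mM MOPS. Ca2+ was 5 mM unless otherwise varied.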

[2] = molecular target: T2, human TG2 (Homo sapiens, UniProt P21980); assay: kinetic analysis of irreversible inhibitors using 1 as the TG2 substrate; assay type: biochemical; settings: KM of substrate 1 used in the inhibitor analysis (Fig. 1D legend)
T2 sequence (P21980 1-687): T1 sequence (P21980 1-687 E329A) with A329E
Procedure, shortened: as §1

Row | Substance | catalytic activity of S3-2 mutant against the substrate [1] | Km [2] [µM]
1 | AcPQLPF [Compound 1] | barely detectable | 175
2 | Cbz-Gln-Gly [ZQG, reference compound] | negligible | –
